Source: ChEMBL document CHEMBL4680230, “Discovery of aryl-piperidine derivatives as potential antipsychotic agents using molecular hybridization strategy” (Eur J Med Chem, 2020)

What was measured:
D(2) dopamine receptor = D(2) dopamine receptor (Homo sapiens, UniProt P14416); assay: Antagonist activity at human D2 receptor expressed in HEK293 cells incubated for 60 mins by Eu-cAMP tracer based LANCE ultra cAMP assay; type: cell-based
[1] = target: 5-hydroxytryptamine receptor 2A (Homo sapiens, UniProt P28223); assay: Antagonist activity at human 5HT2A receptor expressed in CHO-K1 cells measured after 15 mins by FLIPR assay; type: cell-based
Sequence of 5-hydroxytryptamine receptor 2A (P28223 whole entry): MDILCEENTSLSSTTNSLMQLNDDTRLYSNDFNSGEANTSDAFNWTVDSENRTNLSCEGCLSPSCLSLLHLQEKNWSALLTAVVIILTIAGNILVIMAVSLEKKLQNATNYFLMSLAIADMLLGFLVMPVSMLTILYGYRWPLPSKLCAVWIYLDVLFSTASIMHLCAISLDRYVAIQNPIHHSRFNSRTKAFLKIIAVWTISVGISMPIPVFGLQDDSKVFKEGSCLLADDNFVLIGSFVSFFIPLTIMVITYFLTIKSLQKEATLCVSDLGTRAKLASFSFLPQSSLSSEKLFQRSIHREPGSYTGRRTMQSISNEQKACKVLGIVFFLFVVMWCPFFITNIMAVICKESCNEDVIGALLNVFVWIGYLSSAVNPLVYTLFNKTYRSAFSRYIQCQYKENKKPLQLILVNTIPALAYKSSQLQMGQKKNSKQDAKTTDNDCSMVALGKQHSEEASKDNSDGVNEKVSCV

[2] = target: T1, 5-hydroxytryptamine receptor 1A (Homo sapiens, UniProt P08908); assay: Agonist activity at human 5H1A receptor expressed in HEK293 cells incubated for 60 mins by Eu-cAMP tracer based LANCE ultra cAMP assay; type: functional, cell-based
T1 sequence (P08908 whole entry): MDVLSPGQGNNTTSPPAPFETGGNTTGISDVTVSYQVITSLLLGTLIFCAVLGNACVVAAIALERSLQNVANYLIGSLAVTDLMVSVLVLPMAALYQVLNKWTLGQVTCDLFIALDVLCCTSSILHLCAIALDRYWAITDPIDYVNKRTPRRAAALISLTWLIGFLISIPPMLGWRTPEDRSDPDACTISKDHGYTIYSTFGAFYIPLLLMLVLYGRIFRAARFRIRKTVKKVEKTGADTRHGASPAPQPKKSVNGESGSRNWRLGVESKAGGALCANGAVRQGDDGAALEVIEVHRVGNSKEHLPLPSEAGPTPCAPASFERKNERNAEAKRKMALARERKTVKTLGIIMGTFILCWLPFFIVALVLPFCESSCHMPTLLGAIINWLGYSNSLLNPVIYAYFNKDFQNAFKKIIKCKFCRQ
Summary of the method: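 Cell-based TR-FRET cAMP assay on human 5-HT1A receptor-expressing cells. Cells were collected in stimulation buffer, added to the compound, centrifuged briefly and incubated 60 min at room temperature. Eu-cAMP tracer and ULight-anti-cAMP were then added, followed by another 60 min at room temperature before reading. The reference agonist was 8-OH-DPAT. […] came from sigmoidal nonlinear regression.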

[3] = Half life in mouse liver microsomes measured after 60 mins in presence of NADPH by LC-MS/MS analysis; type: ADME, Microsome
Summary of the method: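 Mouse liver microsomes (20 mg/ml stock) were incubated with compound in 0.1 M PBS, pH 7.4, at 37 °C. Compound came from a 1 mM methanol stock, diluted in methanol/water. Reaction was started with NADPH (10 mM stock). Aliquots at 0, 5, 10, 20, 40 and 60 min were quenched in cold methanol and centrifuged at 4 °C. Supernatants were analysed by LC-MS/MS.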

[4] = Tmax in ICR mouse at 25 mg/kg, po; type: ADME, organism-based; details: in vivo
Summary of the method: (§1)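 Pharmacokinetics in ICR mice, n = 6 per group, after a single 5 mg/kg intravenous dose or a 25 mg/kg oral dose. Plasma exposure gave AUC over 0–24 h, t1/2, Cmax and Tmax. Oral bioavailability was derived from comparison of the two routes.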

[5] = Brain to plasma partition coefficient, Kp of compound in ICR mouse at 1 mg/kg, iv measured after 1 hr; type: ADME, organism-based
Summary of the method: (§2)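 Brain penetration in ICR mice, n = 3 per group, given 1 mg/kg intravenously. Plasma, cerebrospinal fluid and brain levels were measured at 1 h and 4 h post-dose. Kp is the brain-to-plasma concentration ratio.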

[6] = AUC (0 to 24 hrs) in ICR mouse at 5 mg/kg, iv; type: ADME, organism-based; design: time < 24 hr, route intravenous, dose 5 mg/kg; details: in vivo; summary of the method: as §1
[7] = Plasma concentration in ICR mouse at 1 mg/kg, iv measured after 4 hrs; type: ADME, organism-based; summary of the method: as §2
[8] = Drug concentration in ICR mouse brain at 1 mg/kg, iv measured after 4 hrs; type: ADME, organism-based; summary of the method: as §2
[9] = Plasma concentration in ICR mouse at 1 mg/kg, iv measured after 1 hr; type: ADME, organism-based; summary of the method: as §2
[10] = Drug concentration in ICR mouse brain at 1 mg/kg, iv measured after 1 hr; type: ADME, organism-based; summary of the method: as §2
[11] = Drug concentration in ICR mouse cerebrospinal fluid at 1 mg/kg, iv measured after 1 hr; type: ADME, organism-based; details: read-out: Drug uptake; summary of the method: as §2
[12] = AUC (0 to 24 hrs) in ICR mouse at 25 mg/kg, po; type: ADME, organism-based; design: time < 24 hr, route oral, dose 25 mg/kg; details: in vivo; summary of the method: as §1
[13] = Brain to plasma partition coefficient, Kp of compound in ICR mouse at 1 mg/kg, iv measured after 4 hrs; type: ADME, organism-based; summary of the method: as §2
[14] = Cmax in ICR mouse at 25 mg/kg, po; type: ADME, organism-based; design: route oral, dose 25 mg/kg; details: in vivo; summary of the method: as §1
[15] = Oral bioavailability in ICR mouse at 25 mg/kg; type: ADME, organism-based; details: in vivo; summary of the method: as §1
[16] = Half life in ICR mouse at 25 mg/kg, po; type: ADME, organism-based; details: in vivo; summary of the method: as §1
[17] = Half life in ICR mouse at 5 mg/kg, iv; type: ADME, organism-based; details: in vivo; summary of the method: as §1
[18] = target: T1, 5-hydroxytryptamine receptor 1A; assay: Agonist activity at recombinant 5HT1A receptor (unknown origin) expressed in CHO cell membrane assessed as [35S]GTPgammaS binding by liquid scintillation counting method; type: functional, cell membranes
[19] = target: T1, 5-hydroxytryptamine receptor 1A; assay: Displacement of [3H]5-HT from recombinant 5HT1A receptor (unknown origin) expressed in CHO cell membrane measured after 50 mins by microbeta scintillation counting method; type: cell membranes

Sequence of D(2) dopamine receptor (P14416 whole entry): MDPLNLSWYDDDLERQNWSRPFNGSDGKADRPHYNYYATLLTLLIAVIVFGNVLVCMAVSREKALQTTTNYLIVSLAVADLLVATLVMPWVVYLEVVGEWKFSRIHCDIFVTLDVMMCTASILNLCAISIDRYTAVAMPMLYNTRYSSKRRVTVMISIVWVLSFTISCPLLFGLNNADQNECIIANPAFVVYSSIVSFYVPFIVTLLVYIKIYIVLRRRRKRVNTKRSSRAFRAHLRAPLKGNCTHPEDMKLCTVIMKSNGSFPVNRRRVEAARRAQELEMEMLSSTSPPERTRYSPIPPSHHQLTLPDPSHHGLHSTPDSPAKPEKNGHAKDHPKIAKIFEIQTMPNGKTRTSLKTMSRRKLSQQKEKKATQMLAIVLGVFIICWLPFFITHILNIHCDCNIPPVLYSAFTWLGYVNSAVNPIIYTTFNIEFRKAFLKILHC

| Structure (SMILES) | IC50 (D(2) dopamine receptor; read-out: IC50) [nM] | IC50 ([1]; read-out: IC50) [nM] | EC50 ([2]; read-out: EC50) [nM] | EC50 ([2]; hek293) | further results |
| --- | --- | --- | --- | --- | --- |
| CCCN(CCCN1CCN(c2cccc(Cl)c2Cl)CC1)C(=O)c1ccccc1 | 485 | 3250 | 452 | – | – |
| O=S(=O)(c1ccc(C(F)(F)F)cc1)N(CCCN1CCC(c2noc3cc(F)ccc23)CC1)C1COC1 | 2.3 | 92.7 | – | Not Active | – |
| N#Cc1ccc(S(=O)(=O)N(CCCN2CCC(c3noc4cc(F)ccc34)CC2)C2COC2)cc1 | 3.6 | 11.3 | – | Not Active | – |
| O=C(c1ccccc1)N(CCCN1CCC(c2noc3cc(F)ccc23)CC1)C1COC1 | 156 | 18.8 | – | Not Active | half-life [3]: 173 min |
| O=C(c1ccccc1)N(CCCN1CCC(c2noc3cc(F)ccc23)CC1)CC1CC1 | – | 40.8 | – | Not Active | half-life [3]: 6.9 min |
| CC(C)N(CCCN1CCN(c2cccc(Cl)c2Cl)CC1)C(=O)c1ccccc1 | 528 | 2010 | 46.1 | – | – |
| COc1ccccc1N1CCN(CCCN(CC2CC2)C(=O)c2ccccc2)CC1 | – | – | – | Not Active | IC50 ([1]; cho-k1): Not Active |
| CCCN(CCCN1CCN(c2ccccn2)CC1)C(=O)c1ccccc1 | 6930 | 7550 | 54.5 | – | – |
| O=S(=O)(c1ccc(Cl)cc1)N(CCCN1CCC(c2noc3cc(F)ccc23)CC1)C1COC1 | 2 | 34.6 | – | Not Active | – |
| CCCN(CCCN1CCC(c2noc3cc(F)ccc23)CC1)C(=O)c1ccccc1 | 18.5 | 73.1 | – | Not Active | half-life [3]: 6.2 min |
| O=S(=O)(c1ccccc1)N(CCCN1CCC(c2noc3cc(F)ccc23)CC1)C1COC1 | 1.9 | 9.3 | – | Not Active | – |
| O=C(c1ccccc1)N(CCCN1CCN(c2cccc(Cl)c2Cl)CC1)CC1CC1 | – | 768 | 175 | – | – |
| O=C(c1ccccc1)N(CCCN1CCN(c2ccccn2)CC1)C1COC1 | – | – | 374 | – | IC50 (D(2) dopamine receptor; hek293): Not Active; IC50 ([1]; cho-k1): Not Active |
| COc1ccccc1N1CCN(CCCN(C(=O)c2ccccc2)C2COC2)CC1 | 3760 | – | – | Not Active | IC50 ([1]; cho-k1): Not Active |
| O=C(c1ccccc1)N(CCCN1CCN(c2ccccn2)CC1)CC1CC1 | – | 7720 | 24.9 | – | IC50 (D(2) dopamine receptor; hek293): Not Active |
| O=S(=O)(c1ccc(F)cc1)N(CCCN1CCC(c2noc3cc(F)ccc23)CC1)C1COC1 | 3 | 15.1 | – | Not Active | Tmax [4]: 15 min; Kp at 1 h [5]: 1.72; AUC(0-t) at 24 h [6]: 829 ng·h/mL; concentration at 4 h [7]: 2.7 ng/mL; concentration at 4 h [8]: 10.7 ng/g; concentration at 1 h [9]: 75.4 ng/mL; concentration at 1 h [10]: 129 ng/g; concentration at 1 h [11]: 2 ng/mL; AUC(0-t) at 24 h [12]: 259 ng·h/mL; Kp at 4 h [13]: 4.03; Cmax [14]: 142 ng/mL; bioavailability [15]: 6.3%; half-life [16]: 120 min; half-life [17]: 32.4 min |
| COc1ccccc1N1CCN(CCCN(C(=O)c2ccccc2)C(C)C)CC1 | – | – | – | Not Active | IC50 ([1]; cho-k1): Not Active |
| O=C(CN1CCN(CCCc2c[nH]c3ccc(F)cc23)CC1)N(c1ccccc1)C1CCCCC1 | – | – | 7 | – | EC50 [18]: 7 nM; Ki (D(2) dopamine receptor): 2160 nM; Ki [19]: 51.9 nM; Ki [1]: 207 nM |
| CC(C)N(CCCN1CCC(c2noc3cc(F)ccc23)CC1)C(=O)c1ccccc1 | 59.3 | 11.6 | – | Not Active | half-life [3]: 31.5 min |
| CC(C)N(CCCN1CCN(c2ccccn2)CC1)C(=O)c1ccccc1 | – | – | 22.8 | – | IC50 (D(2) dopamine receptor; hek293): Not Active; IC50 ([1]; cho-k1): Not Active |
| O=C(c1ccccc1)N(CCCN1CCN(c2cccc(Cl)c2Cl)CC1)C1COC1 | 1880 | 2180 | 583 | – | – |
